# Bioassay records: PubChem, several laboratories
# Only some compounds are listed: those with a hit (about 4.4% of all), similar ones and a draw of the others.
# AHR activator – activators of human aryl hydrocarbon receptor. P35869. AHR-responsive luciferase reporter cells, luminescence. activation, % at 5 µM. 320,000 tested, 2.5% active. AID 2796; in the data active = activation above about 47%;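 note: 0% = vehicle wells and 100% = reference agonist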
# Target sequence (P35869 whole entry, looked up): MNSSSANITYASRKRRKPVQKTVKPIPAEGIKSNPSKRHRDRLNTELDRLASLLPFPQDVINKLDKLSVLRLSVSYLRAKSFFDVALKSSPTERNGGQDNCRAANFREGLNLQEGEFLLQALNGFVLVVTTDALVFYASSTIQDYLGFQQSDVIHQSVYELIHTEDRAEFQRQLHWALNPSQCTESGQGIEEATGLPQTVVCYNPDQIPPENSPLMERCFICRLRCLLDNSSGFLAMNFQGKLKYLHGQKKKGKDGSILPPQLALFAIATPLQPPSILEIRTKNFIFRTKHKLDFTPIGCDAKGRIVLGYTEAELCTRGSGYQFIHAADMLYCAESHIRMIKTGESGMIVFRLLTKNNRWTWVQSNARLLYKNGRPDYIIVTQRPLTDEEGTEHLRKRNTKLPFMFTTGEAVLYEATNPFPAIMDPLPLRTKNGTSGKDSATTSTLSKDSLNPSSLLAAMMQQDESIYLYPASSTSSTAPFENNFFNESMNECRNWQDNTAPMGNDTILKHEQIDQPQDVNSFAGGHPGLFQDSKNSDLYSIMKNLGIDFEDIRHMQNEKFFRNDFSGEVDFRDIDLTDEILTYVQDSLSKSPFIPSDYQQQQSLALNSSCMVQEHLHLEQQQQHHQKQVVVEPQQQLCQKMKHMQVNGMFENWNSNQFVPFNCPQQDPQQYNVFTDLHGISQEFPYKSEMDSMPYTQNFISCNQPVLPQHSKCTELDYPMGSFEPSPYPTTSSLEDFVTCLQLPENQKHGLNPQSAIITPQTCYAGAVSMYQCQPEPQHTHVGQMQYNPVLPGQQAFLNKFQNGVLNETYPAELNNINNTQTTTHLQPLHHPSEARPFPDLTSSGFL
# AI-2 QS mod – modulates the Vibrio harveyi AI-2 quorum sensing system; activity change, % at 7.5 µM; 300,000 tested, 0.4% active; Vibrio harveyi JMH597 AI-2 luminescence/OD600 ratio, 9 h; hits give low values; strain lacks LuxN and CqsS sensors; 0 = neutral-control median; AID 2094; in the data active = activity change below about -75%, passing the limit was not always enough;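 note: luminescence divided by OD600 gain over 9 h not by final OD600 alone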
# bovine MsrA act – activators of bovine methionine sulfoxide reductase A | purified bovine MsrA, absorbance read-out | AID 602163 | 360,000 tested, 0.3% active | activation, % at 10.6 µM; in the data active = activation above about 7.5%;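 note: 0% = vehicle and 100% = reference activator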
# m5-HT2A agonist – mouse HTR2A agonism via beta-arrestin recruitment. activation, % at 7.6 µM. CHO-K1 mHTR2A beta-arrestin complementation, luminescence; percent of 30 µM serotonin response. P35363. AID 624169. 360,000 tested, 0.66% active;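 active = activation above a run cutoff, the mean activation of all tested compounds plus 3 SD, cut at about 14% in these data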;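 note: 0% = plate median of compound wells and 100% = 30 µM serotonin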
# MsrA inh – inhibits bovine methionine sulfoxide reductase A; purified bovine MsrA, absorbance read-out; inhibition, % at 15.5 µM; 360,000 tested, 0.75% active; AID 651718; in the data active = inhibition above about 4.5%;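 note: 0% = vehicle wells with enzyme and 100% = reference inhibitor wells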
# TbMetRS inhib – Trypanosoma brucei MetRS inhibition; purified T. brucei MetRS, ATP depletion, Kinase-Glo luminescence; inhibition, % at 11.9 µM; 360,000 tested, 0.4% active; AID 624268;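 active = inhibition above a per-plate cutoff of the control wells' mean inhibition plus 3 SD, cut at about 5.5% in these data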;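 note: 0% = DMSO wells median and 100% = median of wells with control inhibitor compound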
#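 Measured by: Kinase-Glo luciferase luminescence reporting remaining unconsumed ATP. Material: purified T. brucei MetRS enzyme. Doses: 11.9 µM compound single dose, 0.9% DMSO. Medium: HEPES buffer containing pyrophosphatase, BSA, spermine, DTT. Times: 15 min preincubation, 2 h reaction, all 25 °C. Reagent: methionine, ATP and bulk E. coli tRNA.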
# MOR ag counter – activates human mu opioid receptor in HTR2A counterscreen; 2,300 tested, 5.3% active; shares compounds with m5-HT2A agonist; U2OS OPRM1 beta-arrestin PathHunter, luminescence; DMSO 0%, DAMGO 9.3 µM 100%; activation, % at 9.3 µM;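 active = mean activation above the mean of DMSO-only wells plus 3 SD, cut at about 0.5% in these data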
# m5-HT2A ag conf – mouse HTR2A agonism confirmed | shares compounds with m5-HT2A agonist | CHO-K1 PathHunter beta-arrestin recruitment, luminescence; DMSO 0%, 30 µM serotonin 100% | activation, % at 7.6 µM | 2,300 tested, 19% active;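 active = mean activation across triplicates above the hit threshold derived in the original primary screen, cut at about 15% in these data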
# The depositor's hits bear a star; · = not tested or not shown.
SMILES,AHR activator,AI-2 QS mod,bovine MsrA act,m5-HT2A agonist,MsrA inh,TbMetRS inhib,MOR ag counter,m5-HT2A ag conf
Cc1ccc(CNC(=O)CNC(=O)c2ccco2)cc1,0,-8,-8,7,-1,-1,·,·
Cc1ccc(C)c(NC(=O)COC(=O)c2nc(Cl)ccc2Cl)c1,11,·,-1,1,-1,0,·,·
Cc1c(C2(O)CCCCC2)[nH]c2cc(C(F)(F)F)ccc12,48*,·,0,19*,-1,0,1.0*,-1
CCn1c(SCC(=O)N2CCC(C)CC2)nc2c(c1=O)SC(C)C2 (centres undefined),0,7,-5,3,1,0,·,·
Nc1nccc(N2CCCCC2)n1,·,·,1,-3,0,0,·,·
COc1cc(OC)c2c(C)cc(=O)oc2c1C(CCN1CCN(c2ccccc2)CC1)c1ccc2c(c1)OCO2 (centres undefined),10,8,-10,21*,2,0,-1,72*
Cc1ccccc1N/N=C/c1c(C)nc2ccccn12,17,14,-3,-7,2,0,·,·
O=C1C(=O)c2ccccc2C(O)=C1c1cccc([N+](=O)[O-])c1,3,47,-2,20*,2,0,-1,-5
CNC[C@H](O)c1ccc(O)c(O)c1,-1,18,-9,50*,2,-1,0,165*
COC(=O)Cn1cc(C(=O)c2ccco2)c2ccccc21,-2,43,-4,3,4,0,·,·
COc1ccccc1Nc1ncnc2ccc(C)cc12,35,26,2,-3,1,0,·,·
CCCCNC1=CC(=O)C(NCCCC)=CC1=O,·,·,-4,2,4,0,·,·
Cc1ccc(-c2cc(C(F)(F)F)nn2-c2ccc(S(N)(=O)=O)cc2)cc1,-3,9,-1,20*,-1,0,1.1*,25*
Cc1cccc(C(C)C)c1NC(=O)COC(=O)CN1C(=O)C2CC=CCC2C1=O (centres undefined),1,18,-3,20*,1,0,0,6
O=C(NCc1ccncc1)c1ccc(S(=O)(=O)Nc2ccccc2)cc1,0,9,-1,15*,0,0,0,-5
O=C(N[C@H](C(=O)N1CCC[C@H]1C(=O)NC1CCCC1)c1ccccc1)c1ccc(Cl)cc1Cl,·,·,·,·,0,·,·,·
Cc1ccc(SCc2cc(=O)[nH]c(N3CCN(Cc4ccccc4)CC3)n2)cc1,2,8,0,18*,1,-1,-1,12
Cc1cccc(NC(=O)C2Cc3ccccc3O/C2=N\O)c1 (centres undefined),·,14,-4,16*,-1,-1,-1,-3
COC(=O)[C@]12C[C@H](CC(=O)N3CCOCC3)C(=O)N(CCC3=CCCCC3)C1=C[C@H](COCc1ccccc1)O[C@@H]2C,·,·,·,·,0,·,·,·
CCCN1C[C@H](CSC)C[C@@H]2c3cccc4[nH]cc(c34)C[C@H]21,1,13,-6,113*,0,-2,0,160*
N#Cc1c(/N=C/c2ccc(-c3ccccc3C(=O)O)o2)sc2c1CCCC2,7,-1,-5,8,3,0,·,·
OC(COCc1ccc(Cl)cc1)CN1CCN(c2ccccn2)CC1 (centres undefined),2,16,-3,18*,0,0,-1,99*
Cc1ccccc1C(=O)N1CCC[C@@H]1C(=O)N1CCC[C@H]1C(=O)NCc1ccccc1,·,·,·,·,1,·,·,·
CCOC(=O)c1sc(Nc2ccccc2)nc1C,21,11,-5,-1,1,-1,·,·
COC(=O)[C@]12C[C@H](CC(=O)NCCC(C)C)C(=O)N(Cc3ccccc3)C1=C[C@H](C(C)(C)C)O[C@@H]2C,·,·,·,·,0,·,·,·
SMILES,AHR activator,AI-2 QS mod,bovine MsrA act,m5-HT2A agonist,MsrA inh,TbMetRS inhib,MOR ag counter,m5-HT2A ag conf
BrC(/C=N/N1CCN(Cc2ccccc2)CC1)=C/c1ccccc1,-2,3,-11,24*,0,-1,-1,0
O=C(NC1CCCCC1)C(C1CC1)n1c(=O)c(-c2ccco2)nc2ccccc21 (centres undefined),·,·,·,16*,-1,0,-1,-3
O=C(Nc1cccc(F)c1)/C(=C\c1ccco1)NC(=O)c1ccco1,25,17,-14,-9,1,0,·,·
C[C@@H]1CN([C@H](C)CO)C(=O)c2cc(NS(=O)(=O)c3ccccc3)ccc2O[C@@H](C)CCCCO[C@@H]1CN(C)Cc1ccccc1,·,·,·,·,0,·,·,·
O=C(O)CCC(=O)OCCN(Cc1ccc(Oc2ccc([N+](=O)[O-])cc2)cc1)C(=O)C(Cl)Cl,·,·,-2,3,2,0,·,·
Cc1ccc2nc(-c3cccc(Br)c3)c(Cc3ccsc3)n2c1,·,·,·,·,0,·,·,·
Cc1cccc(NS(=O)(=O)c2ccc(C(=O)N3CCN(c4ccccc4O)CC3)cc2)c1C,-2,42,-6,16*,-1,0,0.5*,5
CC(C)(C)Nc1ncnc2sc(-c3ccccc3)cc12,6,18,-10,23*,1,-1,0.5*,5
O=C(NC1(N2CCOCC2)CC1)c1ccc(Cl)cc1,0,23,-2,15*,0,-1,-1,-2
CCOC(=O)C1(C)CCCCCN1C(=O)c1ccc(OC)cc1 (centres undefined),·,·,-4,16*,-1,0,-1,-4
CC(=O)Nc1ccc(Nc2nc(C)nc3c2oc2ccccc23)cc1,29,9,-5,5,3,0,·,·
N#Cc1ccc(OCC(=O)N2CCCC2=O)cc1,1,·,-3,15*,2,-1,0.7*,2
CCOC(=O)C1CCN(Cc2cccc(Oc3ccc(Cl)cc3)c2)CC1,0,45,0,20*,0,0,0,70*
CN1CCN(C(=O)c2ccccc2-c2nc(-c3ccc(Cl)cc3)no2)CC1,15,4,-1,-8,0,1,·,·
O=[N+]([O-])c1ccc(CN2[C@H](COCc3ccccc3)[C@@H](N3CCCC3)CS2(=O)=O)cc1,·,·,-2,1,-2,0,·,·
Cc1ccc2c(=O)[nH]c(Cc3ccccc3C(=O)O)nc2c1,10,12,3,15*,0,0,0,10
